Screens deposited in PubChem BioAssay by Johns Hopkins Ion Channel Center.
A selection: hits, their analogues and other compounds. The true share with any hit is near 3.8%.
KCNQ1 block = blocks the human KCNQ1 potassium channel | P51787 | CHO-K1 KCNQ1, FluxOR thallium flux fluorescence; stronger effect = higher value | B-score at 10 µM | actives 1.3% (n = 310,000) | AID 2642;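 active means compounds whose thallium flux B-score, printed positive for inhibition, exceeds three library SD while starting fluorescence stays within three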;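 further: channel opened by potassium depolarization with thallium stimulus after 20 min compound exposure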
Kir21 block = Kir2.1 (mouse) channel inhibition; P35561; B-score at 10 µM; HEK293-Kir2.1, FluxOR thallium flux fluorescence; stronger effect = lower value; actives 0.85% (n = 310,000);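 active means fluorescence ratio B-score at or below minus 3 SD of library scores, with starting-brightness B-score within 2 SD, cut at about -4.2 in these data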;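 further: channel flux triggered by added potassium and thallium sulfate stimulus; B-score of peak minus minimum fluorescence over baseline after thallium stimulus; more negative B-score means stronger Kir2.1 block with less thallium influx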
KCNQ1 pot = potentiators or activators of human KCNQ1 potassium channel; P51787; B-score at 10 µM; CHO-K1 KCNQ1, thallium flux FluxOR fluorescence; stronger effect = higher value; actives 0.35% (n = 310,000); AID 2648;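 active means fluorescence ratio B-score, a plate-corrected score, at least three library SD, with initial intensity B-score within 5 SD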
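Assay system: stable KCNQ1 CHO-K1 line; medium: assay buffer, equal DMSO in all wells; timing: 90 min dye loading and 20 min compound exposure, both at room temperature; technique: kinetic FluxOR thallium fluorescence, 10-s 1-Hz baseline, 110-s post-stimulus read; read-out basis: B score of baseline-normalized fluorescence ratio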
KCNK9 inh = blocks the human KCNK9 two-pore domain potassium channel | actives 1.2% (n = 310,000) | HEK293 KCNK9, FluxOR thallium flux fluorescence; stronger effect = lower value | Q9NPC2 | B-score at 10 µM;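 active means ratio B-score over 3 SD below the library mean, with starting fluorescence within 5 SD of its mean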;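 further: negative B-score means less thallium flux so channel inhibition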
KCNK3 block = human KCNK3 channel inhibition, primary screen | O14649 | actives 0.84% (n = 340,000) | CHO-KCNK3 thallium flux, FluxOR fluorescence; stronger effect = lower value | B-score at 10 µM;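 active means B-score under library mean minus 4 SD, starting fluorescence ratio at most library mean plus 5 SD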;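 further: more negative B-score means stronger inhibition of thallium flux through KCNK3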
Target sequence (O14649 whole entry, looked up): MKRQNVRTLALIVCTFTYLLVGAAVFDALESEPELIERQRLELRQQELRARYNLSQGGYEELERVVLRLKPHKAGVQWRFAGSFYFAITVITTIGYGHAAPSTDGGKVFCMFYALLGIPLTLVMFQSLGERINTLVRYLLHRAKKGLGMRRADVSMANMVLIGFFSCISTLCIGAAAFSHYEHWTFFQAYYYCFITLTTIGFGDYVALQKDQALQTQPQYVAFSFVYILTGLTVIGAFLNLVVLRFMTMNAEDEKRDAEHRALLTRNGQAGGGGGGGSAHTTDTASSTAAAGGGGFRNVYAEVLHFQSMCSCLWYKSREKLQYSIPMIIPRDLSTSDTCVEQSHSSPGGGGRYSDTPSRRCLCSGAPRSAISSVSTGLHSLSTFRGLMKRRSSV
hERG rescue = compounds protecting human hERG from proarrhythmic drug block. CHO-hERG, FluxOR thallium flux, dofetilide IC70 present. AID 1511. actives 0.51% (n = 310,000). activation (rescue from dofetilide block), less the hit threshold, % at 10 µM;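 active means activation above the mean of controls blocked by dofetilide plus 5 SD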;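 further: thallium influx through hERG after potassium depolarization seen as dye fluorescence rise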
* = called active by the depositor; i = inactive; nt = no result given.

SMILES	KCNQ1 block	Kir21 block	KCNQ1 pot	KCNK9 inh	KCNK3 block	hERG rescue
CCC(=O)Nc1ccc(N2CCCCC2)c(C(=O)Nc2ccc(OC)cc2)c1	i	1.36	i	i	i	-11.1
N#CC1=C(N)NC(SCc2ccc(F)cc2)=C(C#N)C12CCCCC2	i	-4.43*	i	i	i	-26.1
N#C/C(=C\c1cccc(Oc2ccccc2)c1)C(=O)N1CCOCC1	i	-13.1*	i	i	i	-22.1
Cc1cc(OCC(=O)OCC(=O)c2c(N)n(C)c(=O)n(C)c2=O)ccc1Cl	nt	nt	nt	nt	i	nt
Cc1ccc(O)c(NC(=O)c2ccco2)c1	i	1.31	i	i	i	-4.5
CCOc1c(OC(C)=O)ccc(/C=C/c2ccc3cccc(OC(C)=O)c3n2)c1[N+](=O)[O-]	12*	-0.05	i	i	i	-12.6
CCCCNC(=O)N1CCCC(C(=O)c2cc(C)c(OC)c(C)c2)C1 (stereo not given)	i	2.04	i	i	i	-3.4
C[C@H]1COC2=C1C(=O)C(=O)c1c2ccc2c1CCCC2(C)C	i	-5.44*	i	i	-8.71*	-18.3
CC(=O)Nc1ccc(S(=O)(=O)NNC(=O)c2cccc([N+](=O)[O-])c2)cc1	i	-1.34	i	i	i	1.3
COC(=O)c1nn(C23CC4CC(CC(C4)C2)C3)c2c1C(=O)N(c1ccc(Br)cc1)C2=O	6*	-0.77	i	i	i	-10.2
Cc1cc(NC(=O)Cn2nnc(-c3ccccc3NC(=O)c3ccccc3F)n2)no1	i	2.59	i	i	i	-3.4
Cc1sc2nc[nH]c(=S)c2c1-c1ccccc1	i	-0.17	12*	i	i	20.3*
CC(C)(C)n1cn[nH]c1=S	i	1.37	i	i	i	-3.2
NC(N)=N/N=C/c1ccc(OS(=O)(=O)c2ccccc2)cc1	i	-10.1*	i	i	i	-22.6
CC(=O)COc1ccc2c(C)c(C)c(=O)oc2c1	i	-0.4	i	i	i	-2.4
Cc1nc(C)c(-c2ccc(SCc3ccccc3F)nn2)s1	i	0.75	i	i	i	-8.5
COc1ccc(/C=C2\C(=O)c3ccccc3OC2c2ccccc2)cc1 (stereo not given)	i	0.33	i	-6.7*	i	-6.0
O=C(c1cccs1)c1coc2ccc(O)c(CN3CCOCC3)c12	i	-4.24*	i	i	i	-9.8
O=C(Nc1ncc(Cc2cccc(Cl)c2)s1)c1cccs1	i	-1.54	i	-6.65*	i	-3.9
COC(=O)c1cc2c(-c3ccccc3)cc3ccccn3c-2c1C(=O)OC	i	-0.28	i	i	-8.91*	-6.2
Cc1cc(-c2csc3nc[nH]c(=S)c23)cc(C)c1C	i	-0.48	45*	i	i	8.1*
Cc1cccc(CC(=O)NCCS(=O)(=O)N2CCN(c3cccc(Cl)c3)CC2)c1	i	0	i	i	i	-10.3
O=C(Cn1cnc2c(nnn2Cc2ccccc2)c1=O)NCc1ccccc1Cl	i	1.35	i	i	i	-6.7
O=C(COC(=O)c1cc(-c2cccc3ccccc23)nc2ccccc12)NC1CCS(=O)(=O)C1 (stereo not given)	i	-0.87	i	i	i	-16.4
C=CCc1cc(Cl)ccc1OCCCNC(C)C	i	-3.13	i	i	i	-2.6
SMILES	KCNQ1 block	Kir21 block	KCNQ1 pot	KCNK9 inh	KCNK3 block	hERG rescue
O=C(Nc1nccs1)c1ccc(COc2c(F)c(F)cc(F)c2F)cc1	i	-0.04	i	i	i	-4.7
O=C(C=Cc1ccc2c(c1)OCO2)c1ccccc1	nt	nt	nt	nt	i	nt
Cc1ccc(C(=O)Oc2ccc([N+](=O)[O-])cc2)cc1S(=O)(=O)N1CCCCCC1	i	-1.72	i	-8.06*	i	-8.0
NS(=O)(=O)c1ccc(NC(=O)COc2ccc(S(=O)(=O)N3CCCC3)cc2)cc1	i	-0.27	i	i	i	-6.5
Cc1cc(Nc2ccccc2)nn1C(=O)c1ccc(Cl)cc1	i	-0.63	i	-7.7*	i	-5.1
COc1cc(/C=N/Nc2ccccc2C(F)(F)F)ccc1O	i	0.07	i	-6.85*	i	-11.6
CN(CC(=O)Nc1ccc(Cl)c(C(F)(F)F)c1)C(=O)c1cc(=O)c2ccccc2o1	nt	nt	nt	nt	i	nt
Cc1nc(C)n(CC(O)COc2ccc3ccccc3c2)n1 (stereo not given)	i	0.67	i	i	i	-15.2
Cc1nn(-c2ccccc2)nc1C(=O)NNC(=O)c1ccc(C(F)(F)F)cc1	i	0.01	i	i	i	-4.0
Cc1ccc(NC(=O)CSc2nn(-c3ccc(Cl)cc3)c(=S)s2)cc1S(=O)(=O)N(C)C	6*	-2.95	i	i	i	-10.7
NC(=O)c1c(NC(=O)CSc2nc3c(c(C(F)(F)F)n2)CCc2ccccc2-3)sc2c1CCCC2	i	0.16	i	i	i	-11.9
O=S(=O)(N1CCOCC1)n1c(Cc2ccccc2)nc2ccccc21	i	-4.32*	i	i	i	-9.8
COc1ccccc1C/C(N)=N/OC(=O)COc1cc(C)cc(C)c1C	i	-0.7	i	i	i	-3.5
CN(C)c1cccc(C(=O)N2CCCC(C(=O)c3cc(F)ccc3F)C2)c1 (stereo not given)	i	0.37	38*	i	i	-18.4
O=C(Nc1ccc(Oc2ccc(NC(=O)Nc3ccc([N+](=O)[O-])cc3)cc2)cc1)Nc1ccc([N+](=O)[O-])cc1	8*	-0.97	i	i	i	-18.0
Cc1cc(S(=O)(=O)NCc2ccncc2)c(C)cc1Br	6*	-0.55	i	i	i	-15.2
COc1ccc2c(c1)-c1nc(/N=C/c3c(O)ccc4ccccc34)sc1CC2	11*	0.02	i	i	i	-9.7
CCOc1cc(C)c(Cl)cc1S(=O)(=O)N1CCCC1	i	-5.55*	i	i	i	-9.9
Cc1ccc(S(=O)(=O)c2n[nH]n3c2nc(=O)c2ccccc23)cc1	i	0.8	i	i	i	8.6*
CC(C)(C)NC(=O)CN(Cc1cccs1)C(=O)C1COc2ccccc2O1 (stereo not given)	6*	-1.03	i	i	i	-23.2
C#C[C@]1(O)CCC2C3CCC4=Cc5oncc5CC4(C)C3CCC21C (stereo not given in full)	i	0.17	i	i	i	-6.0
Cc1ccc(-n2nc3ccc(N)cc3n2)cc1Cl	i	-0.1	i	i	i	-1.7
CCN(C(=O)COC(=O)C(Cc1ccccc1)N1C(=O)c2ccccc2C1=O)C1CCS(=O)(=O)C1 (stereo not given)	i	-0.07	8*	i	i	-8.2
CCOC(=O)c1cc(C#N)c(SCC(N)=O)[nH]c1=O	i	-1.2	i	i	i	-10.6
